Test [1] has as its system Pichia kudriavzevii. Kind of test: Antimicrobial activity against Candida krusei LMR 39-14 infected in immunosuppressed CF-1 mouse assessed as serum 1,3-beta-D-glucan level at 1 mg/kg, ip administered once daily for 5 days measured after 5 days (Rvb= 6.66). The class given is functional. The conditions noted are these: route intraperitoneal.
In test [2] the test system is Pichia kudriavzevii. In words: Antimicrobial activity against Candida krusei LMR 39-14 infected in immunosuppressed CF-1 mouse assessed as serum 1,3-beta-D-glucan level at 1 mg/kg, ip administered once daily for 5 days measured after 10 days (Rvb= 5.22). Conditions: route intraperitoneal. The class given is functional.
Test [3] has as its system Pichia kudriavzevii. In words: Antimicrobial activity against Candida krusei LMR 39-14 infected in immunosuppressed CF-1 mouse assessed as decrease in kidney bacterial burden at 1 mg/kg, ip administered once daily for 5 days measured after 5 days (Rvb= 6.66). The class given is functional. Conditions: route intraperitoneal. The procedure, abridged:
(§1)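 C. krusei clinical bloodstream isolate given IV by tail vein at 1.3×10^7 to 1.5×10^7 CFU/mouse, with inoculum confirmed by plating. Mice immunosuppressed with 5-FU 200 mg/kg i.p. 3 days before and dexamethasone 4 mg/kg s.c. on the day of infection. Treatment i.p. q24h for 5 days. Five mice/group killed day 5 or day 10. Both kidneys homogenized and plated on Sabouraud agar for 48 h; log10 CFU/g; detection limit 40 CFU/g; ANOVA; duplicate runs pooled.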

The subject of test [4] is Pichia kudriavzevii. In words: Antimicrobial activity against Candida krusei LMR 39-14 infected in immunosuppressed CF-1 mouse assessed as increased survival of mouse at 1 mg/kg, ip administered once daily for 5 days relative to control. The class given is functional, organism-based. Details: dose 1 mg/kg. The gist of the method: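 Immunosuppression used 5-FU 200 mg/kg i.p. on day −3 and dexamethasone 4 mg/kg s.c. on day 0. C. krusei bloodstream isolate was given IV via tail vein at 1.3×10^7 to 1.5×10^7 CFU. Drug i.p. q24h for 5 days, saline placebo. Fifteen mice/group per run followed for survival; experiment in duplicate, pooled. Kaplan-Meier estimates compared by log-rank test.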

Test [5] concerns Pichia kudriavzevii. Kind of test: Antimicrobial activity against Candida krusei LMR 39-14 infected in immunosuppressed CF-1 mouse assessed as decrease in kidney bacterial burden at 1 mg/kg, ip administered once daily for 5 days measured after 10 days (Rvb= 5.22). The class given is functional. Conditions: route intraperitoneal. The gist of the method: as §1
In test [6] the test system is Pichia kudriavzevii. In words: Antimicrobial activity against Candida krusei LMR 39-14 infected in immunosuppressed CF-1 mouse assessed as decrease in kidney bacterial burden at 20 mg/kg, ip administered once daily for 5 days measured after 5 days (Rvb= 5.22). The class given is functional. The conditions noted are these: route intraperitoneal.
Test [7] relates to Pichia kudriavzevii. Kind of test: Antimicrobial activity against Candida krusei LMR 39-14 infected in immunosuppressed CF-1 mouse assessed as serum 1,3-beta-D-glucan level at 10 mg/kg, ip administered once daily for 5 days measured after 5 days (Rvb= 6.66). The class given is functional. The conditions noted are these: route intraperitoneal. The procedure, abridged:
(§2)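 Serum (1,3)-β-D-glucan in immunosuppressed CF-1 mice (5-FU 200 mg/kg i.p. day −3, dexamethasone 4 mg/kg s.c. day 0) infected i.v. with 1.3×10^7 to 1.5×10^7 CFU. Mice dosed i.p. q24h for 5 days with saline placebo. Blood taken from five mice per group on day 5 or 10 post-inoculation and assayed with the Fungitell kit (threshold 31 pg/ml). Groups compared by Kruskal-Wallis; duplicate runs pooled.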

In test [8] the test system is Pichia kudriavzevii. Kind of test: Antimicrobial activity against Candida krusei LMR 39-14 infected in immunosuppressed CF-1 mouse assessed as decrease in kidney bacterial burden at 10 mg/kg, ip administered once daily for 5 days measured after 5 days (Rvb= 6.66). Conditions: route intraperitoneal. The class given is functional.
In test [9] the test system is Pichia kudriavzevii. In words: Antimicrobial activity against Candida krusei LMR 39-14 infected in immunosuppressed CF-1 mouse assessed as increased survival of mouse at 10 mg/kg, ip administered once daily for 5 days relative to control. Details: dose 10 mg/kg. The class given is functional, organism-based. The procedure, abridged: (§3)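 Same immunosuppressed CF-1 model: 5-FU 200 mg/kg i.p. on day −3, dexamethasone 4 mg/kg s.c. on day 0, i.v. tail inoculation of 1.3×10^7 to 1.5×10^7 CFU. Treatment i.p. q24h for 5 days with saline placebo. Fifteen mice per group observed for survival; run in duplicate with data pooled; Kaplan-Meier estimates compared by log-rank test.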

Test [10] relates to Pichia kudriavzevii. In words: Antimicrobial activity against Candida krusei by […]. The class given is functional.
Test [11] has as its system Pichia kudriavzevii. In words: Antimicrobial activity against Candida krusei LMR 39-14 infected in immunosuppressed CF-1 mouse assessed as decrease in kidney bacterial burden at 10 mg/kg, ip administered once daily for 5 days measured after 10 days (Rvb= 5.22). The class given is functional. The conditions noted are these: route intraperitoneal.
In test [12] the test system is Pichia kudriavzevii. Kind of test: Antimicrobial activity against Candida krusei LMR 39-14 infected in immunosuppressed CF-1 mouse assessed as serum 1,3-beta-D-glucan level at 10 mg/kg, ip administered once daily for 5 days measured after 10 days (Rvb= 5.22). The class given is functional. The conditions noted are these: route intraperitoneal. The gist of the method: as §2

Test [13] relates to Pichia kudriavzevii. In words: Antimicrobial activity against Candida krusei LMR 39-14 infected in immunosuppressed CF-1 mouse assessed as serum 1,3-beta-D-glucan level at 20 mg/kg, ip administered once daily for 5 days measured after 10 days (Rvb= 5.22). The class given is functional. The conditions noted are these: route intraperitoneal. The gist of the method: as §2
The test system of test [14] is Pichia kudriavzevii. Kind of test: Antimicrobial activity against Candida krusei LMR 39-14 by M27-A3 microdilution method. The class given is functional.
In test [15] the test system is Pichia kudriavzevii. Kind of test: Antimicrobial activity against Candida krusei LMR 39-14 infected in immunosuppressed CF-1 mouse assessed as decrease in kidney bacterial burden at 20 mg/kg, ip administered once daily for 5 days measured after 10 days (Rvb= 5.22). The class given is functional. Conditions: route intraperitoneal.
Test [16] concerns Pichia kudriavzevii. In words: Antimicrobial activity against Candida krusei LMR 39-14 infected in immunosuppressed CF-1 mouse assessed as increased survival of mouse at 20 mg/kg, ip administered once daily for 5 days relative to control. The class given is functional, organism-based. Details: dose 20 mg/kg. The procedure, abridged:
as §3

Test [17] has as its system Pichia kudriavzevii. Kind of test: Antimicrobial activity against Candida krusei LMR 39-14 infected in immunosuppressed CF-1 mouse assessed as serum 1,3-beta-D-glucan level at 20 mg/kg, ip administered once daily for 5 days measured after 5 days (Rvb= 5.22). The class given is functional. The conditions noted are these: route intraperitoneal. The procedure, abridged: as §2

For test [18], the system named is Pichia kudriavzevii. Kind of test: Antimicrobial activity against Candida krusei LMR 39-14 infected in immunosuppressed CF-1 mouse assessed as increased survival of mouse at 40 mg/kg, ip administered once daily for 5 days relative to control. Details: dose 40 mg/kg. The class given is functional, organism-based. The gist of the method: as §3
The test system of test [19] is Pichia kudriavzevii. In words: Antimicrobial activity against Candida krusei LMR 39-14 infected in immunosuppressed CF-1 mouse assessed as decrease in kidney bacterial burden at 40 mg/kg, ip administered once daily for 5 days measured after 5 days (Rvb= 6.66). The conditions noted are these: route intraperitoneal. The class given is functional.
In test [20] the test system is Pichia kudriavzevii. Kind of test: Antimicrobial activity against Candida krusei LMR 39-14 infected in immunosuppressed CF-1 mouse assessed as decrease in kidney […] burden at 40 mg/kg, ip administered once daily for 5 days measured after 10 days (Rvb= 5.22). The class given is functional. Conditions: route intraperitoneal.
Test [21] concerns Pichia kudriavzevii. In words: Antimicrobial activity against Candida krusei LMR 39-14 infected in immunosuppressed CF-1 mouse assessed as serum 1,3-beta-D-glucan level at 40 mg/kg, ip administered once daily for 5 days measured after 5 days (Rvb= 6.66). The class given is functional. The conditions noted are these: route intraperitoneal. The procedure, abridged:
as §2

Test [22] concerns Pichia kudriavzevii. Kind of test: Antimicrobial activity against Candida krusei LMR 39-14 infected in immunosuppressed CF-1 mouse assessed as serum 1,3-beta-D-glucan level at 40 mg/kg, ip administered once daily for 5 days measured after 10 days (Rvb= 5.22). The conditions noted are these: route intraperitoneal. The class given is functional. The procedure, abridged:
as §2

Converted amounts (≈) assume the structure as drawn. The source made the active and inactive calls. Numbered stars: 1 amine (or outer) side, 2 acyl side, 3 side chain; on linkers, the order of the positions; unused ones are H or OH. Bridge positions count the residues as written; N and C are the ends. Square brackets hold non-standard residues; d marks the D form. Peptide text beside a SMILES is read from it. * marks the point of attachment. pTerphenylCO(4''-OnC5H11) = CCCCCOc1ccc(-c2ccc(-c3ccc(C(=O)*)cc3)cc2)cc1; Orn(4R-OH,5R-OH) = O=C([C@H](C[C@@H](O)[C@@H](O)N[*:3])N[*:1])[*:2]; hTyr(3S-OH,4S-OH) = N[C@H](C(=O)O)[C@H](O)[C@@H](O)c1ccc(O)cc1; Pro(3S-OH,4S-Me) = C[C@H]1CN[C@H](C(=O)O)[C@H]1O; Hyp = O=C(O)[C@@H]1C[C@@H](O)CN1

Usually MIC90 stands for the lowest concentration that inhibits either 90% of growth or 90% of the strains tested, depending on the study. A high value points to lower susceptibility. As a reminder, the MIC is the lowest concentration found to suppress growth. The low end stands for inhibition by little substance, the high end for a need for much substance.

With `C[C@@H]1[C@H](O)[C@@H](C)/C=C/C=C/C=C/C=C/C=C/C=C/C=C/[C@H](O[C@@H]2O[C@H](C)[C@@H](O)[C@H](N)[C@@H]2O)C[C@@H]2O[C@](O)(C[C@@H](O)C[C@@H](O)[C@H](O)CC[C@@H](O)C[C@@H](O)CC(=O)O[C@H]1C)C[C@H](O)[C@H]2C(=O)O` [AMPHOTERICIN B], the figures for the Activity in [1] and in test [2] were 2559 pg/mL and 1742 pg/mL, respectively. Also, the log10CFU/g in test [3] stood at 5.95; in test [5] it was 4.96. For the same compound, the outcome in test [4] was Active.

As for `CCCCCOc1ccc(-c2ccc(-c3ccc(C(=O)N[C@H]4C[C@@H](O)[C@@H](O)NC(=O)[C@@H]5[C@@H](O)[C@@H](C)CN5C(=O)[C@H]([C@@H](C)O)NC(=O)[C@H]([C@H](O)[C@@H](O)c5ccc(O)cc5)NC(=O)[C@@H]5C[C@@H](O)CN5C(=O)[C@H]([C@@H](C)O)NC4=O)cc3)cc2)cc1` [ANIDULAFUNGIN] ({pTerphenylCO(4''-OnC5H11)}-[Orn(4R-OH,5R-OH)]T[Hyp][hTyr(3S-OH,4S-OH)]T[Pro(3S-OH,4S-Me)]; lactam 1-C), the log10CFU/g is recorded as 3.97 in test [6], 4.06 in test [8], 0.96 in [11] and 1.59 in test [15]. The Activity in [7] turned out to be 256 pg/mL; in test [12] it was 624 pg/mL; in test [13], 693 pg/mL; in test [17], 351 pg/mL. Besides, the outcome in [9] and in [16] was Active. In test [10], this compound came in with an MIC90 of 0.06 µg/mL (≈ 0.0526 µM). This compound gave an MIC in test [14] of 0.06 µg/mL (≈ 0.0526 µM).

With `OC(Cn1cncn1)(Cn1cncn1)c1ccc(F)cc1F` [FLUCONAZOLE], the result in [18] was Active. In addition, the log10CFU/g was determined as 7.01 in [19] and 4.77 in test [20]. In test [14], this compound showed an MIC greater than 64 µg/mL. For the same compound, the figures for the Activity in test [21] and in test [22] were 2714 pg/mL and 1292 pg/mL, respectively.

The values are drawn from ChEMBL document CHEMBL1629668, “Activity of anidulafungin in a murine model of Candida krusei infection: evaluation of mortality and disease burden by quantitative tissue cultures and measurement of serum (1,3)-beta-D-glucan levels” (2009).
